In ChEMBL document CHEMBL1144242, “Synthesis and antituberculosis activity of 5-methyl/trifluoromethoxy-1H-indole-2,3-dione 3-thiosemicarbazone derivatives” (Bioorg Med Chem, 2008):
In brackets after ≈: the same amount, converted by molar mass.

system: Mycobacterium tuberculosis; assay: Antitubercular activity against Mycobacterium tuberculosis H37Rv after 4 days by microplate alamar blue assay; assay type: functional; details: 96 h
In short: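 M. tuberculosis H37Rv (ATCC 27294) in BACTEC 12B medium by MABA; 10 twofold dilutions, usually 100 to 0.19 µg/mL; final titer as printed; 37 °C, Alamar Blue added from day 4 once control wells turned pink, read 24 h later (ex 530/em 590 nm). MIC: lowest concentration giving 90% fluorescence reduction vs controls, taken as IC90 from dose-response curve fit.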

Structure (SMILES)	IC90 [µg/mL]
CN1C(=O)/C(=N\NC(=S)Nc2ccccc2)c2cc(OC(F)(F)F)ccc21	> 100
Cc1ccc(NC(=S)N/N=C2\C(=O)Nc3ccc(C)cc32)cc1	> 100
C=CCNC(=S)N/N=C1\C(=O)N(C)c2ccc(C)cc21	> 100
CNC(=S)N/N=C1\C(=O)N(C)c2ccc(C)cc21	> 100
O=C1/C(=N\NC(=S)Nc2ccc(Br)cc2)c2cc(OC(F)(F)F)ccc2N1CN1CCOCC1	3.03 (≈ 5.43 µM)
O=C1/C(=N\NC(=S)Nc2ccc([N+](=O)[O-])cc2)c2cc(OC(F)(F)F)ccc2N1CN1CCOCC1	> 100
CNC(=S)N/N=C1\C(=O)Nc2ccc(C)cc21	> 100
Cc1ccc2c(c1)/C(=N/NC(=S)Nc1ccc(Cl)cc1)C(=O)N2C	> 100
CNC(=S)N/N=C1\C(=O)N(CN2CCOCC2)c2ccc(OC(F)(F)F)cc21	> 100
CCNC(=S)N/N=C1\C(=O)N(CN2CCOCC2)c2ccc(OC(F)(F)F)cc21	> 100
Cc1ccc2c(c1)/C(=N/NC(=S)NCc1ccccc1)C(=O)N2C	> 100
Cc1ccc2c(c1)/C(=N/NC(=S)Nc1ccc(F)cc1)C(=O)N2C	> 100
CN1C(=O)/C(=N\NC(=S)Nc2ccc(Cl)cc2)c2cc(OC(F)(F)F)ccc21	> 100
Cc1ccc(NC(=S)N/N=C2\C(=O)N(CN3CCOCC3)c3ccc(OC(F)(F)F)cc32)cc1	> 100
CN1C(=O)/C(=N\NC(=S)Nc2ccc(Br)cc2)c2cc(OC(F)(F)F)ccc21	> 100
Cc1ccc2c(c1)/C(=N/NC(=S)Nc1ccccc1)C(=O)N2C	> 100
Cc1ccc(NC(=S)N/N=C2\C(=O)N(C)c3ccc(C)cc32)cc1	> 100
CN1C(=O)/C(=N\NC(=S)Nc2ccc(F)cc2)c2cc(OC(F)(F)F)ccc21	> 100
O=C1/C(=N\NC(=S)NC2CCCCC2)c2cc(OC(F)(F)F)ccc2N1CN1CCOCC1	5.69 (≈ 11.7 µM)
O=C1/C(=N\NC(=S)NCc2ccccc2)c2cc(OC(F)(F)F)ccc2N1CN1CCOCC1	> 100
O=C1/C(=N\NC(=S)Nc2ccccc2)c2cc(OC(F)(F)F)ccc2N1CN1CCOCC1	> 100
CCCCNC(=S)N/N=C1\C(=O)N(CN2CCOCC2)c2ccc(OC(F)(F)F)cc21	> 100

Structure (SMILES)	IC90 [µg/mL]
Cc1ccc2c(c1)/C(=N/NC(=S)Nc1ccc(Br)cc1)C(=O)N2	> 100
Cc1ccc2c(c1)/C(=N/NC(=S)NC1CCCCC1)C(=O)N2C	> 100
C=CCNC(=S)N/N=C1\C(=O)N(C)c2ccc(OC(F)(F)F)cc21	> 100
CCCCNC(=S)N/N=C1\C(=O)N(C)c2ccc(OC(F)(F)F)cc21	> 100
Cc1ccc2c(c1)/C(=N/NC(=S)Nc1ccccc1Br)C(=O)N2C	> 100
Cc1ccc2c(c1)/C(=N/NC(=S)Nc1ccc([N+](=O)[O-])cc1)C(=O)N2C	> 100
CNC(=S)N/N=C1\C(=O)N(C)c2ccc(OC(F)(F)F)cc21	> 100
CN1C(=O)/C(=N\NC(=S)NC2CCCCC2)c2cc(OC(F)(F)F)ccc21	> 100
CN1C(=O)/C(=N\NC(=S)NCc2ccccc2)c2cc(OC(F)(F)F)ccc21	> 100
O=C1Nc2ccc(OC(F)(F)F)cc2/C1=N/NC(=S)Nc1ccccc1	> 100
Cc1ccc(NC(=S)N/N=C2\C(=O)Nc3ccc(OC(F)(F)F)cc32)cc1	> 100
O=C1Nc2ccc(OC(F)(F)F)cc2/C1=N/NC(=S)Nc1ccc(F)cc1	1.55 (≈ 3.88 µM)
Cc1ccc2c(c1)/C(=N/NC(=S)Nc1cccc(Br)c1)C(=O)N2	1.49 (≈ 3.83 µM)
O=C1Nc2ccc(OC(F)(F)F)cc2/C1=N/NC(=S)NCc1ccccc1	> 100
CCCCNC(=S)N/N=C1\C(=O)N(C)c2ccc(C)cc21	> 100
Cc1ccc2c(c1)/C(=N/NC(=S)NCc1ccccc1)C(=O)N2	> 100
CNC(=S)N/N=C1\C(=O)Nc2ccc(OC(F)(F)F)cc21	> 100
C=CCNC(=S)N/N=C1\C(=O)Nc2ccc(OC(F)(F)F)cc21	> 100
O=C1Nc2ccc(OC(F)(F)F)cc2/C1=N/NC(=S)Nc1ccc(Br)cc1	1.53 (≈ 3.33 µM)
CCNC(=S)N/N=C1\C(=O)N(C)c2ccc(C)cc21	> 100
C=CCNC(=S)N/N=C1\C(=O)Nc2ccc(C)cc21	> 100
O=C1Nc2ccc(OC(F)(F)F)cc2/C1=N/NC(=S)Nc1ccc(Cl)cc1	1.52 (≈ 3.67 µM)

Structure (SMILES)	IC90 [µg/mL]
Cc1ccc(NC(=S)N/N=C2\C(=O)N(C)c3ccc(OC(F)(F)F)cc32)cc1	> 100
O=C1Nc2ccc(OC(F)(F)F)cc2/C1=N/NC(=S)NC1CCCCC1	> 100
CCCCNC(=S)N/N=C1\C(=O)Nc2ccc(C)cc21	0.911 (≈ 3.14 µM)
Cc1ccc2c(c1)/C(=N/NC(=S)Nc1ccc(F)cc1)C(=O)N2	1.59 (≈ 4.83 µM)
Cc1ccc2c(c1)/C(=N/NC(=S)Nc1ccccc1)C(=O)N2	1.43 (≈ 4.62 µM)
CCNC(=S)N/N=C1\C(=O)N(C)c2ccc(OC(F)(F)F)cc21	> 100
CCNC(=S)N/N=C1\C(=O)Nc2ccc(C)cc21	> 100
O=C1/C(=N\NC(=S)Nc2ccc(Cl)cc2)c2cc(OC(F)(F)F)ccc2N1CN1CCOCC1	3.04 (≈ 5.92 µM)
Cc1ccc2c(c1)/C(=N/NC(=S)NC1CCCCC1)C(=O)N2	0.795 (≈ 2.51 µM)
Cc1ccc2c(c1)/C(=N/NC(=S)Nc1ccc(Br)cc1)C(=O)N2C	> 100
CN1C(=O)/C(=N\NC(=S)Nc2ccc([N+](=O)[O-])cc2)c2cc(OC(F)(F)F)ccc21	> 100
Cc1ccc2c(c1)/C(=N/NC(=S)Nc1ccc(Cl)cc1)C(=O)N2	3.57 (≈ 10.3 µM)
COc1ccc(NC(=S)N/N=C2\C(=O)N(CN3CCOCC3)c3ccc(OC(F)(F)F)cc32)cc1	> 100
C=CCNC(=S)N/N=C1\C(=O)N(CN2CCOCC2)c2ccc(OC(F)(F)F)cc21	> 100
O=C1/C(=N\NC(=S)Nc2ccc(F)cc2)c2cc(OC(F)(F)F)ccc2N1CN1CCOCC1	3.06 (≈ 6.15 µM)
Cc1ccc2c(c1)/C(=N/NC(=S)Nc1cccc(Br)c1)C(=O)N2C	> 100
COc1ccc(NC(=S)N/N=C2\C(=O)Nc3ccc(OC(F)(F)F)cc32)cc1	> 100
CCCCNC(=S)N/N=C1\C(=O)Nc2ccc(OC(F)(F)F)cc21	> 100
CCNC(=S)N/N=C1\C(=O)Nc2ccc(OC(F)(F)F)cc21	> 100
Cc1ccc2c(c1)/C(=N/NC(=S)Nc1ccccc1Br)C(=O)N2	> 100
Cc1ccc2c(c1)/C(=N/NC(=S)Nc1ccc([N+](=O)[O-])cc1)C(=O)N2	> 100
O=C1Nc2ccc(OC(F)(F)F)cc2/C1=N/NC(=S)Nc1ccc([N+](=O)[O-])cc1	> 100

system: not listed separately; assay: Selectivity index, ratio of IC50 for african green monkey Vero cells to IC90 for Mycobacterium tuberculosis H37Rv; assay type: toxicity, cell-based; details: read-out: Selectivity Index
In short: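 SI = VERO cell IC50 / M. tuberculosis H37Rv MIC. VERO cells exposed 72 h at concentrations up to 10x the H37Rv MIC; viability by MTT (CellTiter 96); IC50 from dose-response curve fit. MIC from MABA against H37Rv in BACTEC 12B medium, 37 °C, 90% fluorescence reduction defining IC90.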

Structure (SMILES)	selectivity ratio
O=C1/C(=N\NC(=S)Nc2ccc(Br)cc2)c2cc(OC(F)(F)F)ccc2N1CN1CCOCC1	2.46
O=C1/C(=N\NC(=S)NC2CCCCC2)c2cc(OC(F)(F)F)ccc2N1CN1CCOCC1	4.12
O=C1Nc2ccc(OC(F)(F)F)cc2/C1=N/NC(=S)Nc1ccc(F)cc1	1.64
Cc1ccc2c(c1)/C(=N/NC(=S)Nc1cccc(Br)c1)C(=O)N2	0.473
O=C1Nc2ccc(OC(F)(F)F)cc2/C1=N/NC(=S)Nc1ccc(Br)cc1	3.77
O=C1Nc2ccc(OC(F)(F)F)cc2/C1=N/NC(=S)Nc1ccc(Cl)cc1	4.2
CCCCNC(=S)N/N=C1\C(=O)Nc2ccc(C)cc21	4.82
Cc1ccc2c(c1)/C(=N/NC(=S)Nc1ccc(F)cc1)C(=O)N2	< 0.123
Cc1ccc2c(c1)/C(=N/NC(=S)Nc1ccccc1)C(=O)N2	0.742
O=C1/C(=N\NC(=S)Nc2ccc(Cl)cc2)c2cc(OC(F)(F)F)ccc2N1CN1CCOCC1	3.19
Cc1ccc2c(c1)/C(=N/NC(=S)NC1CCCCC1)C(=O)N2	1.98
Cc1ccc2c(c1)/C(=N/NC(=S)Nc1ccc(Cl)cc1)C(=O)N2	3.46
O=C1/C(=N\NC(=S)Nc2ccc(F)cc2)c2cc(OC(F)(F)F)ccc2N1CN1CCOCC1	0.784
CO[C@H]1/C=C/O[C@@]2(C)Oc3c(C)c(O)c4c(O)c(c(/C=N/N5CCN(C)CC5)c(O)c4c3C2=O)NC(=O)/C(C)=C\C=C\[C@H](C)[C@H](O)[C@@H](C)[C@@H](O)[C@@H](C)[C@H](OC(C)=O)[C@@H]1C [RIFAMPIN]	> 800
